Laboratory results from ChEMBL document CHEMBL4350999, “Enhanced tumor retention of NTSR1-targeted agents by employing a hydrophilic cysteine cathepsin inhibitor” (Eur J Med Chem, 2019).

How the values were obtained:
[1] = Drug excretion in SCID mouse xenografted with human HT-29 cells at 0.37 MBq/mouse, iv measured at 4 hrs using 177Lu labelled compound by gamma counter analysis; assay type: ADME, organism-based; details: in vivo
Procedure, shortened: (§1)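 Female SCID mice bearing s.c. flank HT-29 xenografts (5 × 10^6 cells in Matrigel, ~80 mm3). Given 10 μCi (0.37 MBq) 177Lu conjugate i.v. by tail vein; groups sacrificed at 4, 24, 72 h. Tissues weighed and gamma-counted as %ID/g, excretion as %ID; n = 5, mean ± SD. Blocking arms: colchicine 1 mg/kg i.p. beforehand, or D-lysine 40 mg/kg co-injected.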

[2] = Drug uptake in blood of SCID mouse xenografted with human HT-29 cells at 0.37 MBq/mouse, iv measured at 4 hrs using 177Lu labelled compound by gamma counter analysis; assay type: ADME, organism-based; details: in vivo; procedure, shortened: as §1
[3] = Drug uptake in lung of SCID mouse xenografted with human HT-29 cells at 0.37 MBq/mouse, iv measured at 4 hrs using 177Lu labelled compound by gamma counter analysis; assay type: ADME, organism-based; details: in vivo
Procedure, shortened: (§2)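 Female SCID mice (5 weeks) bore s.c. flank xenografts of HT-29 cells (5 × 10^6 in Matrigel), used at about 80 mm3 (two weeks) and randomized. Each mouse received 10 μCi (0.37 MBq) of HPLC-purified 177Lu-conjugate via tail vein. Tissues were excised, weighed and gamma-counted, expressed as %ID/g; mean ± SD, n = 5.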

[4] = Drug uptake in pancreas of SCID mouse xenografted with human HT-29 cells at 0.37 MBq/mouse, iv measured at 4 hrs using 177Lu labelled compound by gamma counter analysis; assay type: ADME, organism-based; details: in vivo; procedure, shortened: as §2
[5] = Drug uptake in small intestine of SCID mouse xenografted with human HT-29 cells at 0.37 MBq/mouse, iv measured at 4 hrs using 177Lu labelled compound by gamma counter analysis; assay type: ADME, organism-based; details: in vivo; procedure, shortened: as §2
[6] = Drug uptake in large intestine of SCID mouse xenografted with human HT-29 cells at 0.37 MBq/mouse, iv measured at 4 hrs using 177Lu labelled compound by gamma counter analysis; assay type: ADME, organism-based; details: in vivo; procedure, shortened: as §2
[7] = Drug uptake in kidney of SCID mouse xenografted with human HT-29 cells at 0.37 MBq/mouse, iv measured at 4 hrs using 177Lu labelled compound by gamma counter analysis; assay type: ADME, organism-based; details: in vivo; procedure, shortened: as §2
[8] = Drug uptake in muscle of SCID mouse xenografted with human HT-29 cells at 0.37 MBq/mouse, iv measured at 4 hrs using 177Lu labelled compound by gamma counter analysis; assay type: ADME, organism-based, Muscle tissue; details: in vivo; procedure, shortened: as §2
[9] = Drug uptake in bone of SCID mouse xenografted with human HT-29 cells at 0.37 MBq/mouse, iv measured at 4 hrs using 177Lu labelled compound by gamma counter analysis; assay type: ADME, organism-based, Bone element; details: in vivo; procedure, shortened: as §2
[10] = Drug uptake in heart of SCID mouse xenografted with human HT-29 cells at 0.37 MBq/mouse, iv measured at 24 hrs using 177Lu labelled compound by gamma counter analysis; assay type: ADME, organism-based; details: in vivo; procedure, shortened: as §2
[11] = Drug uptake in brain of SCID mouse xenografted with human HT-29 cells at 0.37 MBq/mouse, iv measured at 4 hrs using 177Lu labelled compound by gamma counter analysis; assay type: ADME, organism-based; details: in vivo; procedure, shortened: as §2
[12] = Drug uptake in pancreas of SCID mouse xenografted with human HT-29 cells at 0.37 MBq/mouse, iv measured at 24 hrs using 177Lu labelled compound by gamma counter analysis; assay type: ADME, organism-based; details: in vivo; procedure, shortened: as §2
[13] = Drug uptake in liver of SCID mouse xenografted with human HT-29 cells at 0.37 MBq/mouse, iv measured at 24 hrs using 177Lu labelled compound by gamma counter analysis; assay type: ADME, organism-based; details: in vivo; procedure, shortened: as §2
[14] = Drug uptake in SCID mouse xenografted with human HT-29 cells assessed as tumour retention level at 0.37 MBq/mouse, iv measured at 4 hrs using 177Lu labelled compound by gamma counter analysis; assay type: ADME, organism-based; details: in vivo; procedure, shortened: as §1
[15] = Drug uptake in stomach of SCID mouse xenografted with human HT-29 cells at 0.37 MBq/mouse, iv measured at 24 hrs using 177Lu labelled compound by gamma counter analysis; assay type: ADME, organism-based; details: in vivo
Procedure, shortened: (§3)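 Female SCID mice (5 weeks old) received s.c. flank HT-29 cells (5 × 10^6 in Matrigel). At ~80 mm3, two weeks later, mice were randomized and given 10 μCi (0.37 MBq) of purified 177Lu conjugate i.v. by tail vein. Mice were killed at 4, 24 or 72 h. Tissues were weighed and gamma counted as %ID/g, mean ± SD, n = 5. Tumor-to-tissue ratios were calculated.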

[16] = Drug uptake in spleen of SCID mouse xenografted with human HT-29 cells at 0.37 MBq/mouse, iv measured at 24 hrs using 177Lu labelled compound by gamma counter analysis; assay type: ADME, organism-based; details: in vivo; procedure, shortened: as §3
[17] = Drug uptake in bone of SCID mouse xenografted with human HT-29 cells at 0.37 MBq/mouse, iv measured at 24 hrs using 177Lu labelled compound by gamma counter analysis; assay type: ADME, organism-based, Bone element; details: in vivo; procedure, shortened: as §1
[18] = Drug excretion in SCID mouse xenografted with human HT-29 cells at 0.37 MBq/mouse, iv measured at 24 hrs using 177Lu labelled compound by gamma counter analysis; assay type: ADME, organism-based; details: in vivo; procedure, shortened: as §1
[19] = Drug uptake in heart of SCID mouse xenografted with human HT-29 cells at 0.37 MBq/mouse, iv measured at 72 hrs using 177Lu labelled compound by gamma counter analysis; assay type: ADME, organism-based; details: in vivo; procedure, shortened: as §2
[20] = Drug uptake in liver of SCID mouse xenografted with human HT-29 cells at 0.37 MBq/mouse, iv measured at 72 hrs using 177Lu labelled compound by gamma counter analysis; assay type: ADME, organism-based; details: in vivo; procedure, shortened: as §2
[21] = Drug uptake in stomach of SCID mouse xenografted with human HT-29 cells at 0.37 MBq/mouse, iv measured at 72 hrs using 177Lu labelled compound by gamma counter analysis; assay type: ADME, organism-based; details: in vivo; procedure, shortened: as §3
[22] = Drug uptake in spleen of SCID mouse xenografted with human HT-29 cells at 0.37 MBq/mouse, iv measured at 72 hrs using 177Lu labelled compound by gamma counter analysis; assay type: ADME, organism-based; details: in vivo; procedure, shortened: as §3
[23] = Drug uptake in small intestine of SCID mouse xenografted with human HT-29 cells at 0.37 MBq/mouse, iv measured at 72 hrs using 177Lu labelled compound by gamma counter analysis; assay type: ADME, organism-based; details: in vivo; procedure, shortened: as §2
[24] = Drug uptake in large intestine of SCID mouse xenografted with human HT-29 cells at 0.37 MBq/mouse, iv measured at 72 hrs using 177Lu labelled compound by gamma counter analysis; assay type: ADME, organism-based; details: in vivo; procedure, shortened: as §2
[25] = Drug uptake in kidney of SCID mouse xenografted with human HT-29 cells at 0.37 MBq/mouse, iv measured at 72 hrs using 177Lu labelled compound by gamma counter analysis; assay type: ADME, organism-based; details: in vivo; procedure, shortened: as §2
[26] = Drug uptake in muscle of SCID mouse xenografted with human HT-29 cells at 0.37 MBq/mouse, iv measured at 72 hrs using 177Lu labelled compound by gamma counter analysis; assay type: ADME, organism-based, Muscle tissue; details: in vivo; procedure, shortened: as §2
[27] = Drug uptake in bone of SCID mouse xenografted with human HT-29 cells at 0.37 MBq/mouse, iv measured at 72 hrs using 177Lu labelled compound by gamma counter analysis; assay type: ADME, organism-based, Bone element; details: in vivo; procedure, shortened: as §2
[28] = Drug uptake in SCID mouse xenografted with human HT-29 cells assessed as tumour retention level at 0.37 MBq/mouse, iv measured at 72 hrs using 177Lu labelled compound by gamma counter analysis; assay type: ADME, organism-based; details: in vivo; procedure, shortened: as §1
[29] = Octanol-PBS buffer distribution coefficient, log D of 177Lu labelled compound at pH 7.4 by radiometric analysis; assay type: physicochemical
Procedure, shortened: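 177Lu conjugate partitioned between 1-octanol and PBS pH 7.4. 100 μL aliquots from each layer were gamma counted, and LogD7.4 was calculated from the counts.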

Cc1cc(C)c(C(=O)OCC(=O)[C@H](CCCCNC(=O)CNC(=O)[C@@H](CO)NC(=O)[C@@H](CO)NC(=O)[C@@H](CO)NC(=O)Cn2cc(C[C@H](NC(=O)CN3CCN(CC(=O)O)CCN(CC(=O)O)CCN(CC(=O)O)CC3)C(=O)N[C@H](CO)C(=O)N[C@H](CO)C(=O)N[C@H](CO)C(=O)N[C@@H](CCCCN)C(=O)N3CCC[C@H]3C(=O)N(C)[C@@H](CCCNC(=N)N)C(=O)N[C@@H](CCCNC(=N)N)C(=O)N3CCC[C@H]3C(=O)N[C@@H](Cc3c(C)cc(O)cc3C)C(=O)N[C@H](C(=O)N[C@@H](CC(C)C)C(=O)O)C(C)(C)C)nn2)NC(=O)[C@H](Cc2ccccc2)NC(=O)OCc2ccccc2)c(C)c1
Drug excretion [1]: 16.6 %ID
Drug uptake [2]: 1.22 % ID/g
Drug uptake [3]: 4.5 % ID/g
Drug uptake [4]: 0.89 % ID/g
Drug uptake [5]: 6.1 % ID/g
Drug uptake [6]: 2.9 % ID/g
Drug uptake [7]: 58.2 % ID/g
Drug uptake [8]: 0.53 % ID/g
Drug uptake [9]: 1.6 % ID/g
Drug uptake [10]: 0.9 % ID/g
Drug uptake [11]: 0.09 % ID/g
Drug uptake [12]: 0.6 % ID/g
Drug uptake [13]: 26 % ID/g
Drug uptake [14]: 7.8 % ID/g
Drug uptake [15]: 0.9 % ID/g
Drug uptake [16]: 17 % ID/g
Drug uptake [17]: 1.5 % ID/g
Drug excretion [18]: 35 %ID
Drug uptake [19]: 0.4 % ID/g
Drug uptake [20]: 11 % ID/g
Drug uptake [21]: 0.8 % ID/g
Drug uptake [22]: 17 % ID/g
Drug uptake [23]: 4.3 % ID/g
Drug uptake [24]: 1.6 % ID/g
Drug uptake [25]: 45 % ID/g
Drug uptake [26]: 0.15 % ID/g
Drug uptake [27]: 1.1 % ID/g
Drug uptake [28]: 6.3 % ID/g
logD [29]: -1.95
